From ChEMBL document CHEMBL3085676, “Self-assembly to function: design, synthesis, and broad spectrum antimicrobial properties of short hybrid E-vinylogous lipopeptides” (J Med Chem, 2013)
≈ marks a conversion by molar mass, not a printed value. Calls of active or inactive are those of the source. No cut-off for these calls is given here. Where a SMILES comes first, the peptide text is derived from it. The star is where a group is joined. Octanoyl = CCCCCCCC(=O)*

Legend:
Staphylococcus aureus = assay: Antibacterial activity against Staphylococcus aureus NCIM 5021 after 18 to 20 hrs by broth dilution assay; format: functional
Procedure, shortened: (§1)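 Two-fold serial dilutions in Mueller-Hinton broth, run in triplicate. Overnight 37 °C cultures diluted to 10⁶ CFU/mL and added 1:1 to the peptide, then incubated at 37 °C for 18-20 h. Growth was read as absorbance at 492 nm against no-peptide controls. MIC taken as the lowest concentration giving complete inhibition or killing. Reproducible across three independent triplicates.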

Escherichia coli [1] = assay: Antibacterial activity against Escherichia coli K-12 NCIM 2563 assessed as disruption of cell membrane at 50 uM after 1 hr by atomic force microscopic analysis; format: functional, organism-based
Procedure, shortened: (§2)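 E. coli grown in MHB and C. albicans in potato dextrose broth were pelleted and resuspended in deionized water. Cells incubated with 50 µM peptide at 37 °C for 1 h, dried 30 min at 25 °C on poly-L-lysine glass, and imaged by AFM in intermittent contact mode. Peptide-free cells served as control.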

[2] = Hemolytic activity in human RBC after 1 hr; format: ADME, cell-based; details: erythrocyte
Procedure, shortened: (§3)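 Fresh EDTA-collected human RBCs washed four times in Tris-buffered saline (10 mM Tris, 150 mM NaCl, pH 7.2) and used at 4% v/v, mixed 1:1 with two-fold serially diluted peptide (top 100 µg/ml before mixing). Incubated at 37 °C for 1 h and centrifuged; supernatant hemoglobin read at 540 nm. Buffer and 1% Triton-X served as negative and positive controls. Percent hemolysis = (A−A_N)/(A_P−A_N)×100. Run in duplicate.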

Klebsiella pneumoniae = assay: Antibacterial activity against Klebsiella pneumoniae NCIM 2957 after 18 to 20 hrs by broth dilution assay; format: functional; procedure, shortened: as §1
Pseudomonas aeruginosa = assay: Antibacterial activity against Pseudomonas aeruginosa NCIM 5029 after 18 to 20 hrs by broth dilution assay; format: functional; procedure, shortened: as §1
Salmonella typhimurium = assay: Antibacterial activity against Salmonella typhimurium NCIM 2501 after 18 to 20 hrs by broth dilution assay; format: functional, Salmonella enterica subsp. enterica serovar Typhimurium; details: Salmonella enterica; procedure, shortened: as §1
Escherichia coli [3] = assay: Antibacterial activity against Escherichia coli expressing pUC19 plasmid assessed as disruption of cytoplasmic membrane at 20 ug/mL after 1 hr by beta-galactosidase leakage assay; format: functional, organism-based
Procedure, shortened: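 E. coli TOP10 transformed with pUC19 (lacZ) grown in LB with 100 µg/ml ampicillin at 37 °C to A660 0.6, then washed three times. Peptide stock (200 µg/ml) added 1:10 to cells and incubated at 37 °C for 1 h. After centrifugation, supernatant was mixed with 4-methylumbelliferyl substrate and fluorescence followed for 1 h. Initial velocities used; water blank; triplicates.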

Escherichia coli [4] = assay: Antibacterial activity against Escherichia coli K-12 NCIM 2563 at 50 uM after 60 mins by FITC uptake assay; format: functional, organism-based
Procedure, shortened: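 E. coli grown in MHB to OD 0.6, washed, and suspended at 2×10⁷ cfu/ml in 10 mM sodium phosphate pH 7.4. Cells incubated with 50 µM peptide at 37 °C for 60 min, then immobilized on poly-L-lysine slides for 50 min at 30 °C. FITC (10 µg/ml) added, slides washed, and cells examined by fluorescence microscopy. Solvent-treated control.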

Candida albicans [5] = assay: Antifungal activity against Candida albicans NCIM 3471 after 48 to 72 hrs; format: functional
Procedure, shortened: (§4)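 Peptide in water was serially diluted two-fold in potato dextrose broth and mixed 1:1 with yeast suspension at 2×10³ CFU/ml. Incubated at 25 °C for 48-72 h, with growth read as absorbance at 620 nm against a peptide-free culture. MIC was the lowest concentration giving complete growth inhibition. Run in triplicate.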

Escherichia coli [6] = assay: Antibacterial activity against Escherichia coli K-12 NCIM 2563 after 18 to 20 hrs by broth dilution assay; format: functional; procedure, shortened: as §1
Candida albicans [7] = assay: Antifungal activity against Candida albicans NCIM 3471 assessed as disruption of cell membrane by atomic force microscopic analysis; format: functional, organism-based; procedure, shortened: as §2
Nakaseomyces glabratus = assay: Antifungal activity against Candida glabrata NCIM 3237 after 48 to 72 hrs; format: functional; procedure, shortened: as §4
Saccharomyces cerevisiae = assay: Antifungal activity against Saccharomyces cerevisiae NCIM 3454 after 48 to 72 hrs; format: functional; procedure, shortened: as §4
Escherichia coli [8] = assay: Antibacterial activity against Escherichia coli NCIM 2065 after 18 to 20 hrs by broth dilution assay; format: functional; procedure, shortened: as §1
Cryptococcus neoformans = assay: Antifungal activity against Cryptococcus neoformans NCIM 3542 after 48 to 72 hrs; format: functional; procedure, shortened: as §4
[9] = Hemolytic activity in human RBC at 100 ug/ml after 1 hr; format: ADME, cell-based; details: erythrocyte; procedure, shortened: as §3

SMILES | MIC (Staphylococcus aureus) [µg/mL] | Activity (Escherichia coli [1]) | HD10 [2] [µg/mL] | MIC (Klebsiella pneumoniae) [µg/mL] | MIC (Pseudomonas aeruginosa) [µg/mL] | MIC (Salmonella typhimurium) [µg/mL] | Activity (Escherichia coli [3]) | Activity (Escherichia coli [4]) | MIC (Candida albicans [5]) [µg/mL] | MIC (Escherichia coli [6]) [µg/mL] | Activity (Candida albicans [7]) | MIC (Nakaseomyces glabratus) [µg/mL] | MIC (Saccharomyces cerevisiae) [µg/mL] | MIC (Escherichia coli [8]) [µg/mL] | MIC (Cryptococcus neoformans) [µg/mL] | Activity [9]
CCCCCCCCCCCC(=O)N[C@H](/C=C/C(=O)N[C@@H](CCCCN)C(=O)N[C@H](/C=C/C(=O)N[C@@H](CCCCN)C(N)=O)Cc1ccc(O)cc1)Cc1ccc(O)cc1 | 3.12 (≈ 3.74 µM) | Active | 2.5 | 3.12 (≈ 3.74 µM) | 3.12 (≈ 3.74 µM) | 3.12 (≈ 3.74 µM) | Active | Active | 1.56 (≈ 1.87 µM) | 6.25 (≈ 7.49 µM) | Active | 3.12 (≈ 3.74 µM) | 3.12 (≈ 3.74 µM) | 6.25 (≈ 7.49 µM) | 6.25 (≈ 7.49 µM) | –
CCCCCCCCCCCC(=O)N[C@@H](C)/C=C/C(=O)N[C@@H](CCCCN)C(=O)N[C@@H](C)/C=C/C(=O)N[C@@H](CCCCN)C(N)=O | 6.25 (≈ 9.62 µM) | Active | 48 | 3.12 (≈ 4.8 µM) | 6.25 (≈ 9.62 µM) | 6.25 (≈ 9.62 µM) | inactive | – | 3.12 (≈ 4.8 µM) | 6.25 (≈ 9.62 µM) | Active | 6.25 (≈ 9.62 µM) | 3.12 (≈ 4.8 µM) | 6.25 (≈ 9.62 µM) | 6.25 (≈ 9.62 µM) | –
CCCCCCCC(=O)N[C@@H](CC(C)C)C(=O)N[C@@H](CCCCN)C(=O)N[C@H](C(=O)N[C@@H](CCCCN)C(N)=O)C(C)C (Octanoyl-LKVK-NH2) | > 100 | Active | – | > 100 | > 100 | > 100 | – | – | > 100 | > 100 | Active | > 100 | > 100 | > 100 | > 100 | Non-toxic
CCCCCCCC(=O)N[C@H](/C=C/C(=O)N[C@@H](CCCCN)C(=O)N[C@H](/C=C/C(=O)N[C@@H](CCCCN)C(N)=O)Cc1ccccc1)Cc1ccccc1 | 3.12 (≈ 4.18 µM) | Active | 16 | 3.12 (≈ 4.18 µM) | 3.12 (≈ 4.18 µM) | 3.12 (≈ 4.18 µM) | Active | Active | 3.12 (≈ 4.18 µM) | 1.56 (≈ 2.09 µM) | Active | 3.12 (≈ 4.18 µM) | 3.12 (≈ 4.18 µM) | 1.56 (≈ 2.09 µM) | 3.12 (≈ 4.18 µM) | –
CCCCCCCCCCCC(=O)N[C@H](/C=C/C(=O)N[C@@H](CCCCN)C(=O)N[C@H](/C=C/C(=O)N[C@@H](CCCCN)C(N)=O)Cc1ccccc1)Cc1ccccc1 | 25 (≈ 31.2 µM) | Active | < 1.56 | 25 (≈ 31.2 µM) | 25 (≈ 31.2 µM) | 25 (≈ 31.2 µM) | – | – | 3.12 (≈ 3.89 µM) | 25 (≈ 31.2 µM) | Active | 6.25 (≈ 7.79 µM) | 6.25 (≈ 7.79 µM) | 25 (≈ 31.2 µM) | 6.25 (≈ 7.79 µM) | –
CCCCCCCC(=O)N[C@H](/C=C/C(=O)N[C@@H](CCCCN)C(=O)N[C@H](/C=C/C(=O)N[C@@H](CCCCN)C(N)=O)Cc1ccc(O)cc1)Cc1ccc(O)cc1 | 50 (≈ 64.3 µM) | Active | 54 | 50 (≈ 64.3 µM) | 50 (≈ 64.3 µM) | 50 (≈ 64.3 µM) | – | – | 12.5 (≈ 16.1 µM) | 25 (≈ 32.1 µM) | Active | 25 (≈ 32.1 µM) | 12.5 (≈ 16.1 µM) | 25 (≈ 32.1 µM) | 25 (≈ 32.1 µM) | –
CCCCCCCCCCCC(=O)N[C@@H](C)/C=C/C(=O)N[C@@H](CCCNC(=N)N)C(=O)N[C@@H](C)/C=C/C(=O)N[C@@H](CCCNC(=N)N)C(N)=O | 6.25 (≈ 8.85 µM) | Active | 22 | 6.25 (≈ 8.85 µM) | 3.12 (≈ 4.42 µM) | 3.12 (≈ 4.42 µM) | – | – | 3.12 (≈ 4.42 µM) | 12.5 (≈ 17.7 µM) | Active | 6.25 (≈ 8.85 µM) | 3.12 (≈ 4.42 µM) | 12.5 (≈ 17.7 µM) | 12.5 (≈ 17.7 µM) | –
CC(=O)N[C@H](/C=C/C(=O)N[C@@H](CCCCN)C(=O)N[C@H](/C=C/C(=O)N[C@@H](CCCCN)C(N)=O)Cc1ccccc1)Cc1ccccc1 | > 100 | Active | – | > 100 | > 100 | > 100 | – | – | > 100 | > 100 | Active | > 100 | > 100 | > 100 | > 100 | Non-toxic
CCCCCCCC(=O)N[C@@H](C)/C=C/C(=O)N[C@@H](CCCCN)C(=O)N[C@@H](C)/C=C/C(=O)N[C@@H](CCCCN)C(N)=O | > 100 | Active | 58 | > 100 | > 100 | > 100 | – | – | > 100 | > 100 | Active | 50 (≈ 84.2 µM) | > 100 | > 100 | > 100 | –
CCCCCCCC(=O)N[C@H](/C=C/C(=O)N[C@@H](CCCCN)C(=O)N[C@H](/C=C/C(=O)N[C@@H](CCCCN)C(N)=O)C(C)C)CC(C)C | 50 (≈ 75.3 µM) | Active | – | 25 (≈ 37.7 µM) | 50 (≈ 75.3 µM) | 50 (≈ 75.3 µM) | – | – | 25 (≈ 37.7 µM) | – | Active | 50 (≈ 75.3 µM) | 50 (≈ 75.3 µM) | 12.5 (≈ 18.8 µM) | 6.25 (≈ 9.41 µM) | –
CCCCCCCC(=O)N[C@@H](C)/C=C/C(=O)N[C@@H](CCCNC(=N)N)C(=O)N[C@@H](C)/C=C/C(=O)N[C@@H](CCCNC(=N)N)C(N)=O | > 100 | Active | 52 | > 100 | > 100 | > 100 | – | – | > 100 | > 100 | Active | > 100 | > 100 | > 100 | > 100 | –
